# GSTO1 counter – GSTO1 inhibition, counter-screen for RBBP9 inhibitors. inhibition, % at 5.96 µM. P78417. recombinant GSTO1, activity-based probe fluorescence polarization. 300,000 compounds, 1.1% hits;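 active means inhibition above the campaign mean inhibition plus 3 SD, cut at about 35% in these data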;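 further: 0% = GSTO1-1 with DMSO and 100% = wells lacking GSTO1-1 enzyme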
# Target sequence (P78417 whole entry, looked up): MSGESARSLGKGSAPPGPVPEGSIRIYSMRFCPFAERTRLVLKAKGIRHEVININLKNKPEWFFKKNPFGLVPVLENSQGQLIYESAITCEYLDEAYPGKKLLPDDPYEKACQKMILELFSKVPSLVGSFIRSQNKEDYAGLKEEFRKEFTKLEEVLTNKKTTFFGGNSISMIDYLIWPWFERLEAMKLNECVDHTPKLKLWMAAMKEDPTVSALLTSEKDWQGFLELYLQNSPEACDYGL
# SUMO HTRF inh – SUMOylation inhibition; HTRF SUMOylation assay, SAE1/SAE2 + UBC9, in vitro; inhibition, % at 35 µM; 290,000 compounds, 0.36% hits; AID 2006; in the data active means inhibition above about 50%, passing the limit was not always enough
# Target sequence (P63279 whole entry, looked up): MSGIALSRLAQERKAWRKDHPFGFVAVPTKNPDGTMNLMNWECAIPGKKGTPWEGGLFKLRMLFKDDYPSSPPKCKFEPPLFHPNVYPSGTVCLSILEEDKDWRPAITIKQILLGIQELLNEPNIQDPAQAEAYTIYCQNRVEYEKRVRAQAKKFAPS
# Apaf-1 inh – blocks human Apaf-1 apoptosome activity | O14727 | reconstituted apoptosome caspase-3 activity, DEVD-Rh110 fluorescence | inhibition, % at 20 µM | 330,000 compounds, 0.71% hits | AID 489030; active means inhibition of at least 40% at 20 µM;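 further: plate controls were DMSO wells for no effect and DEVD-CHO caspase inhibitor wells for full effect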
#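 detection = Rh110 fluorescence intensity | test system = biochemical Apaf-1 apoptosome reconstitution | also added = cytochrome c and DEVD-Rh110 substrate | schedule = 30 min plus 50 min, RT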
# DTT redox prof – compounds producing H2O2 with reducing agent – biochemical, NIH compound library profiling, artefact control for MLSCN library redox annotation, primary screen; DTT-dependent redox cycling H2O2, phenol red/HRP absorbance; 100% = 100 µM peroxide control, 0% = buffer; activation, % at 10 µM; 200,000 compounds, 0.03% hits; AID 878;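 active means activation of at least 50% relative to the plate's high and low controls in the primary single-dose screen; inactive means activation below 50%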;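 further: compound incubated with DTT at 0.8 mM final as the reducing agent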
# HKDC1 inhibitor – HKDC1 (human) hexokinase inhibition; Q2TB90; recombinant HKDC1, G6PDH/diaphorase resazurin coupled fluorescence; inhibition, % at 20 µM; 340,000 compounds, 0.16% hits;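 active means inhibition above about 35% when tested at 20 µM, limit read from the data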;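 further: plate controls were DMSO wells with enzyme for no effect and DMSO wells lacking enzyme for full effect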
#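 Test system: recombinant HKDC1 (HK5) hexokinase enzyme, produced in-house; Amount: enzyme 5 µg/mL final; Buffer or medium: Tris pH 8.0 buffer with MgCl2, Tween-20, BSA, BME; Reagent: glucose and ATP substrates; Doses: 20 µM test compound, 1% DMSO; Incubation: 90 min reaction incubation at room temperature, dark; Detection: resorufin fluorescence at 613 nm.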
# Apaf-1 inh conf2 – Apaf-1 inhibition, single-dose confirmed. inhibition, % at 20 µM. reconstituted apoptosome, caspase-3 DEVD-Rh110 fluorescence. shares compounds with Apaf-1 inh. AID 504614. 1,800 compounds, 25% hits;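 active means mean inhibition of at least 40% at 20 µM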;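 further: plate controls were DMSO wells for no effect and DEVD-CHO caspase inhibitor control wells for full effect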
# Rh110 interf inh – counter-screen for Apaf-1 inhibitors: fluorescence interference. AID 504615. shares compounds with Apaf-1 inh. activation (fluorescence interference), % at 20 µM. 1,800 tested, under 10 active. Rh110 fluorescence interference, quenched caspase reaction;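 active means signal rise of 40% or more at 20 µM, treated as a fluorescence artifact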
# * hit, by the source's call; · = no result given. Sampled rows, rich in hits. Any-hit rate of the full collection: about 1.4%.
SMILES,GSTO1 counter,SUMO HTRF inh,Apaf-1 inh,DTT redox prof,HKDC1 inhibitor,Apaf-1 inh conf2,Rh110 interf inh
CN(C)S(=O)(=O)c1ccc(NC(=O)CN2CCCC2c2ccc3c(c2)OCCCO3)cc1 (configuration not stated),·,·,46*,·,-5,32,4
COc1ccc(-c2sc3cc4c(cc3c2-c2ccc(OCCN3CCCCC3)cc2)OCO4)cc1,·,·,59*,·,-2,6,9
O=C(CN(c1cccc([N+](=O)[O-])c1)S(=O)(=O)c1ccccc1)N(Cc1ccccc1)Cc1ccccc1,-2,-14,7,1,-8,·,·
COc1cccc2nc3cc(C)c(C)cc3nc12,48*,46,84*,·,27,22,7
Nc1ncc(Br)cc1N=Cc1ccccc1,7,23,62*,0,10,8,-2
COc1ccc(-c2cc3c(nn2)-c2ccccc2C3=O)cc1,15,0,77*,-1,5,13,4
O=C(c1ccc2ncsc2c1)N1CCCC(C(F)(F)F)C1 (configuration not stated),-1,·,42*,·,-7,31,5
COc1cc(/C=C2\CCCc3c2nc2ccccc2c3C(=O)O)cc(Br)c1O,-2,0,2,·,5,·,·
NC(=O)c1ccc(-c2c(-c3ccccc3)sc3ccccc23)cc1,·,·,8,·,1,·,·
CCCCC(NC(=O)Cc1c(C)c2cc3c(C)c(C)oc3c(C)c2oc1=O)C(=O)O (configuration not stated),0,30,6,·,2,·,·
Nc1ccc(C(=O)NN2C(=O)[C@H](Cl)C2c2ccc(Cl)cc2)cc1 (some centres not stated),·,·,·,·,15,·,·
Cc1ccc(CN2CC(C(=O)N3CCN(S(=O)(=O)c4ccc(C)cc4C)CC3)CC2=O)cc1 (configuration not stated),·,·,48*,·,-6,26,7
CN1CCN(CCCN2c3ccccc3Sc3ccc(Cl)cc32)CC1,-2,-15,57*,0,9,14,6
Oc1ccccc1Oc1ncc(Br)c(N2CCOCC2)n1,10,5,14,0,-6,·,·
C[C@H](CO)N1C[C@H](C)[C@@H](CN(C)Cc2ccc(-c3ccccc3)cc2)Oc2c(NC(=O)Cc3ccccc3)cccc2C1=O,·,·,43*,·,1,26,-7
Clc1ccc(C2=Nn3c(nnc3-c3n[nH]c4c3CCC4)SC2)cc1Cl,-10,4,43*,2,7,34,4
CC(C)(C)NC(=O)NC(=O)COC(=O)CCC1CCCC1,7,20,12,·,4,·,·
O=C1CCN(Cc2ccccc2)C=C1c1ccc(Cl)cc1,·,·,47*,·,-9,5,4
COc1cccc(C(C(=O)NCC2CCCO2)N(C(=O)Cn2nnc3ccccc32)c2ccccc2C(C)=O)c1OC (configuration not stated),-3,-6,-1,·,-6,·,·
COc1ccc(C(CNC(=O)c2cc3c(s2)CCC(C)C3)N2CCCC2)cc1 (configuration not stated),·,·,61*,·,3,35,9
CCOC(=O)c1cnc(-n2nc(C)cc2C)nc1NC1CCCCC1,1,1,42*,0,7,19,-3
CCn1c(SCC(=O)Nc2ccc(N(C)C)cc2)nnc1-c1ccco1,3,-12,2,·,2,·,·
CN(C)CCCNCC(=O)c1c(-c2ccccc2)n(C)c2ccccc12,-9,6,·,·,-9,·,·

# Assay outcomes deposited in PubChem BioAssay by several laboratories.
